Experimental data published in ChEMBL document CHEMBL1134907, “An improved synthesis of the C-linked glucuronide of N-(4-hydroxyphenyl)retinamide” (Bioorg Med Chem Lett, 2002).

Assays:
RARγ = RARγ (Homo sapiens, UniProt P13631); experiment: Binding affinity for retinoic acid receptor RAR gamma
Rattus norvegicus [1] = experiment: Mean number of tumors/rat after retinoid dose of 2 mmol/kg diet; format: functional
RARα = RARα (Homo sapiens, UniProt P10276); experiment: Binding affinity for retinoic acid receptor RAR alpha
Rattus norvegicus [2] = experiment: Latency in DMBA-induced mammary tumor in rat after retinoid dose of 2 mmol/kg diet; format: functional
RARβ = RARβ (Homo sapiens, UniProt P10826); experiment: Binding affinity for retinoic acid receptor RAR beta
Rattus norvegicus [3] = experiment: Percentage of rats with tumor after retinoid dose of 2 mmol/kg diet; format: functional
Rattus norvegicus [4] = experiment: Initial DMBA-induced mammary tumor volume in rat after retinoid treatment at 2 mmol/kg diet; format: functional
In short: (§1)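 Rats bearing mammary tumors induced by dimethylbenz[a]anthracene (DMBA) 50 days earlier were fed the treatment retinoid in the diet for 10 days. Each group had three tumor-bearing rats, which were killed after the 10 days. Every tumor on each rat was measured to estimate the mean tumor volume for the group.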

Rattus norvegicus [5] = experiment: Final DMBA-induced mammary tumor volume in rat after retinoid treatment at 2 mmol/kg diet; format: functional; in short: as §1
Rattus norvegicus [6] = species on record: Rattus norvegicus; experiment: Percentage change in DMBA-induced mammary tumor in rats;no new tumors, partial regression in 6/8 tumors; format: functional; in short: as §1
Rattus norvegicus [7] = species on record: Rattus norvegicus; experiment: Percentage change in DMBA-induced mammary tumor in rats;Two new tumors, partial regression in 10/14 tumors; format: functional; in short: as §1
Rattus norvegicus [8] = species on record: Rattus norvegicus; experiment: Percentage change in DMBA-induced mammary tumor in rats; no new tumors, partial regression in 10/10 tumors; format: functional; in short: as §1

Chain of RARα (P10276 whole entry, looked up): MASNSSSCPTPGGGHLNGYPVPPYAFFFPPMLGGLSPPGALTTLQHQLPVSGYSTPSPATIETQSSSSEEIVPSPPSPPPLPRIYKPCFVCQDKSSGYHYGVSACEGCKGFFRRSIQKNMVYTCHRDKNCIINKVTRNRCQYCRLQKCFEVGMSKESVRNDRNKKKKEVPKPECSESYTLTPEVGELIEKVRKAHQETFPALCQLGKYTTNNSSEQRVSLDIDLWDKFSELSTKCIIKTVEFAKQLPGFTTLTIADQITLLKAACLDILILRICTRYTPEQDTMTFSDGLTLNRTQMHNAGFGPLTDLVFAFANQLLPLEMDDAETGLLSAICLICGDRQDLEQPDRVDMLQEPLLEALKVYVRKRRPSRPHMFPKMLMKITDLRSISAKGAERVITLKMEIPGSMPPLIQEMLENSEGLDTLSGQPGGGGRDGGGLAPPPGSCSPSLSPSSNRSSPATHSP
Chain of RARβ (P10826 whole entry, looked up): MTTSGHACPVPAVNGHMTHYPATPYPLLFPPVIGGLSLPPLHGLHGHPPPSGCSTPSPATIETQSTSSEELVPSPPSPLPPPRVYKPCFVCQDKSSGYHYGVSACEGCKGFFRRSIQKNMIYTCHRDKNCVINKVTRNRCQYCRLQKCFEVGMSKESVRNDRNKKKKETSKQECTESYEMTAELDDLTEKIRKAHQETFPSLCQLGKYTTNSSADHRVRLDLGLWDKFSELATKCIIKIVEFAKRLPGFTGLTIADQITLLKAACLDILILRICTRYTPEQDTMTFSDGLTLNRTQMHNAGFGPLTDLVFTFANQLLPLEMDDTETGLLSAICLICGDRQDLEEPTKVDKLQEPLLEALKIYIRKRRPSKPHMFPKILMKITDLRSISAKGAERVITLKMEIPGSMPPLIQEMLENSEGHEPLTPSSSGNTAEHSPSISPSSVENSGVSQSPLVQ
Chain of RARγ (P13631 whole entry, looked up): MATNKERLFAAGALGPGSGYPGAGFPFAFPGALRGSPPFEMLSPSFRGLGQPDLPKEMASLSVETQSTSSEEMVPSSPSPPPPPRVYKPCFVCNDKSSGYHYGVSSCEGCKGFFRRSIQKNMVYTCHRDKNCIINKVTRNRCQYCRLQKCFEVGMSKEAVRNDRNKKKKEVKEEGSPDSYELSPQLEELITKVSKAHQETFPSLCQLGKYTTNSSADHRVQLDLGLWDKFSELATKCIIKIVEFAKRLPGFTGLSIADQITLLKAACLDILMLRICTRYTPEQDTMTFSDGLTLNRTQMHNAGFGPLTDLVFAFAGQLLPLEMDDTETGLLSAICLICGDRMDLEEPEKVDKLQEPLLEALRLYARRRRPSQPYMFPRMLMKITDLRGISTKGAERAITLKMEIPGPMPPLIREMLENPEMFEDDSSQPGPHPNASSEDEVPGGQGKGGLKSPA

Ki (RARγ) [µM] | Ki (RARα) [µM] | Ki (RARβ) [µM] | Structure (SMILES) | Activity (Rattus norvegicus [1]) | Mean tumor atency (Rattus norvegicus [2]) [days] | Activity (Rattus norvegicus [3]) [%] | Tumor volume (Rattus norvegicus [4]) [cm*3] | Tumor volume (Rattus norvegicus [5]) [cm*3] | Change (Rattus norvegicus [6]) [%] | Change (Rattus norvegicus [7]) [%] | Change (Rattus norvegicus [8]) [%]
> 6 | > 2.2 | > 2.8 | CC1=C(/C=C/C(C)=C/C=C/C(C)=C/C(=O)Nc2ccc(O[C@@H]3O[C@@H](C(=O)O)[C@@H](O)[C@H](O)[C@@H]3O)cc2)C(C)(C)CCC1 | 0.71 | 48 | 57 | – | – | – | – | –
– | > 2.2 | > 6 | CC1=C(/C=C/C(C)=C/C=C/C(C)=C/C(=O)Nc2ccc(CC3OC(C(=O)O)C(O)C(O)C3O)cc2)C(C)(C)CCC1 (stereo not drawn) | 0.36 | 55 | 27 | 0.29 | 0.23 | -21 | – | –
> 6 | > 2.2 | > 2.8 | CC1=C(/C=C/C(C)=C/C=C/C(C)=C/C(=O)Nc2ccc(O)cc2)C(C)(C)CCC1 [FENRETINIDE] | – | – | – | 0.16 | 0.12 | – | -25 | –
– | – | – | CC1=C(/C=C/C(C)=C/C=C/C(C)=C/C(=O)O)C(C)(C)CCC1 [TRETINOIN] | – | – | – | 0.94 | 0.56 | – | – | -40
